Measured values as given in ChEMBL document CHEMBL1122996, “Interactions of apomorphine with serum and tissue proteins” (J Med Chem, 1985).
Where “and” joins values, the source holds several entries; their conditions need not be identical. Equal values may be shown once.

What was measured:
Albumin [1] = target: T1, Albumin (Bos taurus, UniProt P02769); assay: Covalent binding of compound to serum albumin after 1 hr when the level of [8,9-3H2]-1is 2.7 dpm *10e6; conditions: cattle
In short: (§1)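 BSA (32 mg) with 2 mg apomorphine HCl hemihydrate plus tritiated [8,9-3H2]apomorphine at the level stated, in pH 7.4 phosphate buffer, 2.1 mL total, incubated 1 h. Incubates were extracted twice with ethyl acetate. Protein-bound radioactivity was measured by LSC after one of three workups: perchloric acid precipitation with repeated trifluoroacetic acid-ethanol washes; Sephadex G-25 gel filtration in 1% sodium lauryl sulfate buffer; or 4-day dialysis.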

Mus musculus [2] = species: Mus musculus; assay: Radio activity covalently bound to forebrain without striatum of mouse brain; assay type: functional
In short: (§2)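 Male CD-1 mice (~35 g, n=10) given apomorphine 30 mg/kg with [3H]-apomorphine (0.153 mCi/kg) ip daily for 14 days, killed 24 h after the last dose. Plasma from infraorbital sinus; brain split into striatum, cerebellum, forebrain without striatum. Protein-bound radioactivity expressed as µg/g protein (albumin equivalent; plasma µg/mL) and as % of total tissue radioactivity.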

Mus musculus [3] = species: Mus musculus; assay: Radio activity in skeletal tissue(% dose/g of wet wt) contents on day 1; assay type: functional
In short: (§3)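 Male CD-1 mice (~35 g, n=10 per group) received apomorphine 30 mg/kg with [3H]-apomorphine (0.153 mCi/kg) ip, once or daily for 14 days. Killed 24 h after the last dose; GI tract (with contents or washed with distilled water), liver and kidney (rinsed of blood) and skeletal tissue taken. Radioactivity given as % of total dose; skeletal tissue as % dose/g wet weight.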

Homo sapiens [4] = species: Homo sapiens; assay: Percentage binding to human plasma proteins was determined by measuring HPLC peak at 0.10 micro g/ml concentration of compound 1 in plasma; assay type: cell-free
In short: (§4)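 Fresh plasma from fasted healthy human volunteers was spiked with 1-HCl plus [³H]-1 tracer. It was incubated 10 min at 37 °C and ultrafiltered through YMT membranes (1000g, 5 min, 37 °C). Ultrafiltrate was acidified with pH 3.0 acetate buffer containing carrier 1-HCl, argon-flushed and frozen at -15 °C. Phenyl-column HPLC was read by peak-eluate collection LSC, UV peak area, or radiochemical detection. % bound was calculated from total vs ultrafiltrate using a plasma water fraction of 0.93.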

Mus musculus [5] = species: Mus musculus; assay: Radio activity accumulation in plasma (Excreatable reactivity) on day 1; assay type: functional
In short: (§5)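 Male CD-1 mice (~35 g, n=10 per group) given apomorphine 30 mg/kg fortified with [3H]-apomorphine (0.153 mCi/kg) ip, either once or daily for 14 days. Sampled 24 h after the last dose: plasma from infraorbital sinus (extractable and nonextractable radioactivity) and brain regions (striatum, cerebellum, forebrain without striatum). Radioactivity expressed as µg apomorphine equivalent per mL or per g […].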

Mus musculus [6] = species: Mus musculus; assay: Radio activity accumulation in cerebellum (Excreatable reactivity) on 14 days; assay type: functional; in short: as §5
Homo sapiens [7] = species: Homo sapiens; assay: Percentage binding to human plasma proteins was determined by collecting HPLC eluate at 0.01 micro g/ml concentration of compound 1 in plasma; assay type: cell-free; in short: as §4
Mus musculus [8] = species: Mus musculus; assay: Radio activity accumulation in forebrain without striatum (Excreatable reactivity) on 14 days; assay type: functional; in short: as §5
Mus musculus [9] = species: Mus musculus; assay: Ratio of accumulation of radioactivity from 14 to 1 day in liver; assay type: functional
In short: (§6)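 Male CD-1 mice (~35 g, 10 per group) received 1 at 30 mg/kg ip with [³H]-1 (0.153 mCi/kg), once or daily for 14 days, with free access to food and water. At 24 h after the last dose, plasma (infraorbital sinus), brain regions, kidney, liver and GI tract were taken for radioactivity counting. The accumulation ratio is radioactivity after 14 doses divided by radioactivity after 1 dose.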

Mus musculus [10] = species: Mus musculus; assay: Radio activity in skeletal tissue (% dose/g of wet wt) on 14 days; assay type: functional; in short: as §3
Mus musculus [11] = species: Mus musculus; assay: Radio activity accumulation in forebrain without striatum (Excreatable reactivity) on day 1; assay type: functional; in short: as §5
Mus musculus [12] = species: Mus musculus; assay: Radio activity of [3H]-l in mice kidney on 14 days; assay type: functional; in short: as §3
Homo sapiens [13] = species: Homo sapiens; assay: Percentage binding to human plasma proteins was determined by measuring HPLC peak at 50.0 micro g/ml concentration in plasma; assay type: cell-free; in short: as §4
Mus musculus [14] = species: Mus musculus; assay: Radio activity covalently bound to cerebellum of mouse brain; assay type: functional; in short: as §2
Mus musculus [15] = species: Mus musculus; assay: Radio activity accumulation in plasma (Excreatable reactivity) on 14 days; assay type: functional; in short: as §5
Albumin [16] = target: T1, Albumin; assay: Covalent binding of compound to serum albumin after 1 hr when the level of [8,9-3H2]-1is 2.2 dpm *10e6 expressed as mol of drug/mol of serum albumin; conditions: cattle; in short: as §1
Homo sapiens [17] = species: Homo sapiens; assay: Percentage binding to human plasma proteins was determined by measuring HPLC peak at 1.00 micro g/ml concentration in plasma; assay type: cell-free; in short: as §4
Sus scrofa [18] = species: Sus scrofa; assay: Percentage binding to swine plasma proteins at 1.00 ug/mL concentration of the compound; assay type: cell-free
In short: (§7)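 Plasma came from male Sprague-Dawley rats (~450 g, ether, vena cava blood, lithium heparin) or from six mature female swine (jugular catheter, heparinized). It was spiked with 1-HCl (10 ng–50 µg/mL) containing 0.5 mCi/mL [³H]-1. Samples were ultrafiltered as for human plasma, and the ultrafiltrate was analysed by HPLC peak-collection LSC. N = 4.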

Mus musculus [19] = species: Mus musculus; assay: Radio activity covalently bound to plasma of mouse brain; assay type: functional; in short: as §2
Rattus norvegicus [20] = species: Rattus norvegicus; assay: Percentage binding to rat plasma proteins at 10.0 ug/mL concentration of the compound; assay type: cell-free; in short: as §7
Mus musculus [21] = species: Mus musculus; assay: Ratio of accumulation of radioactivity from 14 to 1 day in extractable reactivity in plasma; assay type: functional; in short: as §6
Albumin [22] = target: T1, Albumin; assay: Covalent binding of compound to serum albumin after 1 hr when the level of [8,9-3H2]-1is 2.0 dpm *10e6 expressed as mol of drug/mol of serum albumin; conditions: cattle; in short: as §1
Sus scrofa [23] = species: Sus scrofa; assay: Percentage binding to swine plasma proteins at 50 ug/mL concentration of the compound; assay type: cell-free; in short: as §7
Mus musculus [24] = species: Mus musculus; assay: Percentage of covalently bound total in cerebellum of mouse; assay type: functional; in short: as §2
Albumin [25] = target: T1, Albumin; assay: Covalent binding of compound to serum albumin after 1 hr when the level of [8,9-3H2]-1is 2.3 dpm *10e6; conditions: cattle; in short: as §1
Mus musculus [26] = species: Mus musculus; assay: Percentage of covalently bound total in striatum of mouse; assay type: functional; in short: as §2
Rattus norvegicus [27] = species: Rattus norvegicus; assay: Percentage binding to rat plasma proteins at 50.0 ug/mL concentration of the compound; assay type: cell-free; in short: as §7
Sus scrofa [28] = species: Sus scrofa; assay: Percentage binding to swine plasma proteins at 20.0 ug/mL concentration of the compound; assay type: cell-free; in short: as §7
Mus musculus [29] = species: Mus musculus; assay: Radio of accumulation of radioactivity from 14 to 1 day in nonextractable radioactivity in plasma brain; assay type: functional; in short: as §6
Mus musculus [30] = species: Mus musculus; assay: Radio activity accumulation in extractable reactivity in plasma (Excreatable reactivity) on day 1; assay type: functional; in short: as §5
Albumin [31] = target: T1, Albumin; assay: Covalent binding of compound to serum albumin after 1 hr when the level of [8,9-3H2]-1is 2.2 dpm *10e6; conditions: cattle; in short: as §1
Homo sapiens [32] = species: Homo sapiens; assay: Percentage binding to human plasma proteins was determined by collecting HPLC eluate at 10.0 micro g/ml concentration of compound 1 in plasma; assay type: cell-free; in short: as §4
Mus musculus [33] = species: Mus musculus; assay: Radio activity of [3H]-l in mice in GI tract with its contents on 14 days; assay type: functional, Gastrointestinal tract; in short: as §3
Mus musculus [34] = species: Mus musculus; assay: Radio activity accumulation in cerebellum (Excreatable reactivity) on day 1; assay type: functional; in short: as §5

T1 sequence (P02769 whole entry): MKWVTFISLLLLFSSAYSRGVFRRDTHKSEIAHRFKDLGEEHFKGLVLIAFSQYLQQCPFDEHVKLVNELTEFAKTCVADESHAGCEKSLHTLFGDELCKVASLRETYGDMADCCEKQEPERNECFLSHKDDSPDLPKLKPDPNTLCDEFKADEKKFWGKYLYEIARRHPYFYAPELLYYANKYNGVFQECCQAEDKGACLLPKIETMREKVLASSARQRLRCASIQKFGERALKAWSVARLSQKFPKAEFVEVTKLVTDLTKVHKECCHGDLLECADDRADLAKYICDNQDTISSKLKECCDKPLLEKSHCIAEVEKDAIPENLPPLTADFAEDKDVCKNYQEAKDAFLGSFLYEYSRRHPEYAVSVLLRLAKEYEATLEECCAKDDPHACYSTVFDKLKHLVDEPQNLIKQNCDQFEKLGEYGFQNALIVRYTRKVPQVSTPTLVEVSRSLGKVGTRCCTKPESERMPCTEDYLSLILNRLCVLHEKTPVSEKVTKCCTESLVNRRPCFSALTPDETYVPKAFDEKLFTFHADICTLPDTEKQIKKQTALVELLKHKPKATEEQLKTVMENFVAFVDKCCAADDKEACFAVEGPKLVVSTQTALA

CN1CCc2cccc3c2[C@H]1Cc1ccc(O)c(O)c1-3 [APOMORPHINE]
Binding (Albumin [1]): 8465 dpm mg-1 and 12693 dpm mg-1
Binding (Mus musculus [2]): 1.13 µg/g
Amount (Mus musculus [3]): 0.245%
Binding (Homo sapiens [4]): 96.6%
Accumulation (Mus musculus [5]): 0.561 µg/mL
Accumulation (Mus musculus [6]): 57.3 µg/g
Binding (Homo sapiens [7]): 96.8%
Accumulation (Mus musculus [8]): 69.6 µg/g
Ratio (Mus musculus [9]): 2.6
Amount (Mus musculus [10]): 0.394%
Accumulation (Mus musculus [11]): 23.1 µg/g
Amount (Mus musculus [12]): 0.331%
Binding (Homo sapiens [13]): 94.9%
Binding (Mus musculus [14]): 0.98 µg/g
Accumulation (Mus musculus [15]): 1.42 µg/mL
Binding (Albumin [16]): 2.1 M of drug (M of BSA)-1
Binding (Homo sapiens [17]): 96.6%
Binding (Sus scrofa [18]): 93.5%
Binding (Mus musculus [19]): 0.68 µg/mL
Binding (Rattus norvegicus [20]): 90.7%
Ratio (Mus musculus [21]): 2.6
Binding (Albumin [22]): 3 M of drug (M of BSA)-1
Binding (Sus scrofa [23]): 87%
Binding (Mus musculus [24]): 1.71%
Binding (Albumin [25]): 6215 dpm mg-1
Binding (Mus musculus [26]): 1.65%
Binding (Rattus norvegicus [27]): 89.1%
Binding (Sus scrofa [28]): 86.2%
Ratio (Mus musculus [29]): 2.6
Accumulation (Mus musculus [30]): 0.561 µg/mL
Binding (Albumin [31]): 3850 dpm mg-1
Binding (Homo sapiens [32]): 95.3% and 96.9%
Amount (Mus musculus [33]): 4.01%
Accumulation (Mus musculus [34]): 20 µg/g
